From PubChem
NR2E3 ag-1 – NR2E3 agonists in two-hybrid cells, primary screen, cell-based, luminescence, CHO-S, Gal4-NCOR/VP16-NR2E3; luciferase; inhibition of corepressor binding, % at 3.98 µM; hit rate 0.35% among 360,000;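 active = inhibition above the mean of all tested compounds plus 3 SD, cut at about 70% in these data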;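 note: higher means lower luciferase signal from less NR2E3 corepressor binding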
Target sequence (Q9Y5X4 whole entry, looked up, the tested form may be a part): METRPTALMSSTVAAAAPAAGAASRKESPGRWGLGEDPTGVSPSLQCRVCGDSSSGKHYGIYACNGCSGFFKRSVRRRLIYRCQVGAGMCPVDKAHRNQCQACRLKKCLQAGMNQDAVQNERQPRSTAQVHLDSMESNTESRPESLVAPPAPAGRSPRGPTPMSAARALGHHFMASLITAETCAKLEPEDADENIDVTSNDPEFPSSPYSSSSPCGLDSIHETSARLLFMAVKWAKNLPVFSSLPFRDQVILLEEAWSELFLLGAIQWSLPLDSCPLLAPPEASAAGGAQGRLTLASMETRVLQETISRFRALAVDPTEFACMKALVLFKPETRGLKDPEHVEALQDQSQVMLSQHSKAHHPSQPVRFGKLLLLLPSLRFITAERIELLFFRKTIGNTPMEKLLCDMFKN
NR2E3 ag-2 – inhibitors of NR2E3-RetCOR corepressor binding, primary screen, NR2E3 agonist project, biochemical, TR-FRET, GST-NR2E3, biotin-RetCOR; Photoreceptor-specific nuclear receptor (Homo sapiens), Q9Y5X4; 1536-well; inhibition of corepressor binding, % at 4.78 µM; hit rate 0.12% among 320,000;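 active = percent inhibition above the cutoff of mean plus 3 SD of all tested compounds, set per screening campaign, cut at about 20% in these data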
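Assay system: NR2E3–RetCOR corepressor complex. Quantity: 1.35 nM GST-NR2E3. Buffer or medium: pH 7.5 Tris-based buffer. Reagent: biotinylated RetCOR corepressor at 7 nM final. Schedule: 5 h at 4 °C. Detection: TR-FRET, emission read at 617 and 671 nm. Replicates: one well per compound, singlicate testing.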
Rev-erbA mod – modulators of Rev-erb alpha DNA binding, primary screen, biochemical, FITC-DNA, fluorescence polarization, uHTS; Rev-erbα–FITC-DNA binding, 90 min; activity, % at 10 µM; hit rate 0.79% among 370,000; AID 1259318, 2017;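 active = activity above about 14%, limit read from the data; passing the limit was not always enough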
PG9 Ab binder – binders of HIV-1 gp120 antibody PG9, primary screen, biochemical, TR-FRET; HIV-1 gp120 / PG9 antibody interaction; AID 624416, 2012; TR-FRET gp120-PG9 antibody binding; inhibition, % at 6.7 µM; hit rate 0.43% among 360,000; in the data active = inhibition above about 8.5%
rCAG RNA binder – binders of r(CAG) RNA repeats, primary screen, biochemical, fluorescence; hit rate 1.3% among 370,000; r(CAG) RNA repeat, TO-PRO-1 dye displacement fluorescence; AID 651821, 2012; inhibition, % at 3 µM;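 active = inhibition above the plate cutoff, the mean of all test compounds on that plate plus 3 SD, cut at about 35% in these data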;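 note: higher means more dye released from RNA so lower well fluorescence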
Rev-erbA confirm – modulators of Rev-erb alpha DNA binding, confirmation, biochemical, FITC-DNA, fluorescence polarization, single point. 90 min. hit rate 61% among 3,000. AID 1259319, 2017. shares compounds with Rev-erbA mod. activation, % at 25 µM;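 active = activation at or above a set limit, or at least 3 SD above the negative control mean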
RORg counter – modulation of RORgamma DNA binding, dose response, counter-screen for Rev-erb alpha modulator project, biochemical, fluorescence polarization, FITC-DNA; shares compounds with Rev-erbA mod; purified RORgamma protein-FITC-DNA binding; IC50, µM; hit rate 8% among 910; AID 1259320, 2017;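 active = Compounds whose fitted half-maximal concentration for disrupting protein-DNA binding is below 10 micromolar; the record names Rev-erb in its text, so the target is in doubt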
A number is an active result; n = inactive; x = no result given. Sampled rows, rich in hits. Any-hit rate of the full collection: about 2.6%.

SMILES	NR2E3 ag-1	NR2E3 ag-2	Rev-erbA mod	PG9 Ab binder	rCAG RNA binder	Rev-erbA confirm	others
COC(=O)c1ccc(Cn2ccc3ccc(-c4ccc5ccn(C(=O)c6ccccc6OC)c5c4)cc32)cc1	x	x	47	x	n	72	RORg counter=n
COc1cc(N2N=C(c3ccccc3)CC2c2ccccc2)c(C=O)cc1C=O (stereo not given)	n	n	107	n	n	75	RORg counter=n
Cc1ccc(-n2c(SCC(=O)Nc3cccc(S(=O)(=O)NC4=NCCCCC4)c3)nc3ccccc3c2=O)cc1	n	n	80	n	n	42	RORg counter=n
CN1CCS/C1=C/C=C1/SC(=S)N(Cc2ccccc2)C1=O	n	n	188	n	n	169	RORg counter=n
O[C@H]1C[C@H](c2ccccc2)N(Cc2cccs2)C[C@@H]1n1cc(C2CC2)nn1	n	x	18	n	n	n
CC1(c2nnnn2-c2ccc3c(c2)OCCO3)CCC(=O)N1Cc1cccc(C(F)(F)F)c1 (stereo not given)	n	x	n	n	n	x
O=C1c2cccc3cccc(c23)C(=O)N1Cc1cccnc1	n	n	n	n	n	x
Cc1c(C#N)c(O)[nH]c(=O)c1N=Nc1ccc(S(N)(=O)=O)cc1	n	n	26	n	n	17
Cc1nnsc1-c1onc(C)c1C(=O)Nc1cc(Cl)cc(Cl)c1	n	n	24.8	n	n	n
Cc1ccc(C(=O)NCC(=O)NCc2ccc(Cl)cc2)s1	n	x	n	n	n	x
COc1ccc(-c2ccc(C#N)c(SCC(=O)OCc3ccccc3)n2)cc1OC	n	n	n	n	n	x
COc1ccc(Cn2ccc3ccc(-c4ccc5ccn(C(=O)c6ccccc6OC)c5c4)cc32)cc1	x	x	71	x	n	63	RORg counter=n
Cn1nnnc1SCc1nc2ccccc2s1	n	n	22	n	n	n
C=CCn1c(COc2cccc(C)c2)nnc1SCC(=O)c1c(N)n(C)c(=O)n(C)c1=O	n	x	n	n	n	x
COc1ccc2cc(OCC(=O)NNC(=O)Nc3ccc(C(C)=O)cc3)ccc2c1	n	n	n	n	n	x
CCc1ccc(NC(=O)CCc2nc3sc4c(c3c(=O)[nH]2)CCCC4)cc1	n	n	19	n	n	n
COC(=O)C1=C(C)N(Cc2ccccc2C(F)(F)F)C(=NCc2ccc(OC)cc2)NC1c1cccc(F)c1 (stereo not given)	x	x	n	n	n	x
Cc1ccc(NC(=O)COC(=O)c2cc(=O)c3cc(F)ccc3o2)cc1	n	x	n	n	n	x
CCN(CC)c1ccc2cc(C(C)=O)c(=O)oc2c1	n	n	36	n	n	n
COC(=O)c1sc(NC(=S)NC(=O)c2cc(OC)c(OC)c(OC)c2)nc1C	n	n	56.9	n	n	n
CC(=O)c1cnc2cc(-c3cccc(Br)c3)nn2c1C	n	n	24	n	n	n
CN(CCC#N)c1ccc(/C=C(\C#N)c2ccccn2)cc1	n	n	71	n	n	75	RORg counter=n
Cc1csc(NC(=O)c2cc3c(C)nn(Cc4ccccc4Cl)c3s2)n1	n	n	22	n	n	17
COc1ccc(C2NC(=O)NC(C)=C2C(=O)OC2CCCCC2)cc1 (stereo not given)	n	x	n	n	n	x
COc1cccc(OCc2ccc(Cn3nc(NC(=O)NCCc4ccc(OC)c(OC)c4)c4ccccc43)cc2)c1	n	x	n	n	n	x
SMILES	NR2E3 ag-1	NR2E3 ag-2	Rev-erbA mod	PG9 Ab binder	rCAG RNA binder	Rev-erbA confirm	others
COc1cccc(NC(=O)CCc2nnc3ccc(N4CCN(c5cccc(OC)c5)CC4)nn23)c1	n	n	x	x	x	x
CCOC(=O)c1sc(NC(=O)CSc2nc(C)cc(C)c2C#N)c(C#N)c1C	n	n	23.6	n	n	n
Cc1cc(Br)c2nc(-c3ccccc3)c(Cc3cccc(Cl)c3)n2c1	n	x	27	n	n	15
CCN1C(=O)[C@H]2[C@@H](c3ccc(C)cc3)N[C@]3(CCCN(CCC(C)C)C3=O)[C@H]2C1=O	n	x	n	n	n	x
CC1CC(C)CN(c2oc(-c3ccccc3Cl)nc2C#N)C1 (stereo not given)	n	n	18	n	n	n
Cc1ccc2[nH]c(=O)c(N3CCOCC3)c(-c3ccccc3)c2c1	n	n	28.4	n	n	n
O=C(c1ccccc1F)N(Cc1ccc2c(c1)OCO2)Cc1cc2cc3c(cc2n2nnnc12)OCO3	n	n	34	n	n	n
Cc1cc(C(C)c2ccccc2)c(O)c(CN2CCOCC2)c1C (stereo not given)	n	n	33	n	n	43	RORg counter=n
COc1ccc(C)cc1NC(=O)c1sc2ncnc(N3CCN(c4ccccn4)CC3)c2c1C	n	n	37	n	n	n
CC(C)N1CC(C(=O)Nc2ccc(Cl)cc2Cl)CC1=O (stereo not given)	n	x	n	n	n	x
Cc1cccc(C)c1NC(=O)C1C(c2ccc3c(c2)OCO3)=Nc2ccccc2N1C(=O)c1cccc2ccccc12 (stereo not given)	x	x	29	n	n	17
CN(C(=O)COC(=O)Cn1cnc2ccccc21)C1CCCCC1	n	x	n	n	n	x
CC(C)=CCc1c(O)ccc2c1OC(c1ccc(O)c(O)c1)CC2=O (stereo not given)	n	n	n	n	n	x
Cc1ccc(C(=O)Nc2cccc(C(F)(F)F)c2)cc1NC(=O)c1nccn1C	n	n	20.2	n	n	22.7	RORg counter=n
Cc1nn(-c2ccccc2)c2c1C(c1ccc([N+](=O)[O-])cc1)N1C(=N2)C(=O)Nc2ccccc21 (stereo not given)	n	n	n	n	n	x
CC(=O)Nc1ccc(N2CCOCC2)c(S(=O)(=O)Nc2ccccc2Cl)c1	n	x	n	n	n	x
Fc1c(F)c(F)c(N/N=C/c2c[nH]c3ccccc23)c(F)c1F	n	n	n	n	n	x
Cc1c(-c2ccc(F)cc2)nc(N)c(C#N)c1-c1cccs1	n	n	78.0	n	n	52.7	RORg counter=3.21
CCN(CC)C(=O)CSc1nc(C)cc(-c2cccs2)c1C#N	n	n	78	n	n	51	RORg counter=n
CCOC(=O)Cn1c(=NC(=O)C2CC2)sc2c(C)cc(C)cc21	n	n	18	21	n	n
